Data set [1] can be described thus: Oral bioavailability in dog at 1 mg/kg. It counts as ADME, organism-based, Canis lupus familiaris. To be noted: in vivo.
Data set [2] in a line: Oral bioavailability in rat at 1 mg/kg. As to conditions: in vivo. Type of data set: ADME, organism-based. The method in brief:
(§1)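 Rats (n = 3) given 0.5 mg/kg intravenously and 1.0 mg/kg orally; values reported as mean ± spread over 3 animals.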

Data set [3] can be described thus: Clearance in rat at 0.5 mg/kg, iv and 1 mg/kg, po. Type of data set: ADME, organism-based. To be noted: in vivo. The method in brief:
as §1

The nature of data set [4]: Volume of distribution at steady state in rat at 0.5 mg/kg, iv and 1 mg/kg, po. It counts as ADME, organism-based. To be noted: in vivo, read-out: Vdss. The method in brief: as §1
The nature of data set [5]: Clearance in dog at 0.2 mg/kg, iv and 1 mg/kg, po. Type of data set: ADME, organism-based, Canis lupus familiaris. As to conditions: in vivo.
Data set [6] is described as follows: Half life in rat at 0.5 mg/kg, iv and 1 mg/kg, po. Type of data set: ADME, organism-based. As to conditions: in vivo. Summed up:
as §1

The nature of data set [7]: Volume of distribution at steady state in dog at 0.2 mg/kg, iv and 1 mg/kg, po. Type of data set: ADME, organism-based, Canis lupus familiaris. To be noted: in vivo, read-out: Vdss.
Data set [8] can be described thus: Half life in dog at 0.2 mg/kg, iv and 1 mg/kg, po. Type of data set: ADME, organism-based, Canis lupus familiaris. As to conditions: in vivo.
Data set [9] can be described thus: Half life in dog at 0.2 mg/kg, iv. It counts as ADME, organism-based, Canis lupus familiaris. Details: dose 0.2 mg/kg, route intravenous. As to conditions: in vivo.
Data set [10] is described as follows: Clearance in dog at 0.2 mg/kg, iv. It counts as ADME, organism-based, Canis lupus familiaris. Details: dose 0.2 mg/kg, route intravenous. As to conditions: in vivo.
A short description of data set [11]: Volume of distribution at steady state in dog at 0.2 mg/kg, iv. It counts as ADME, organism-based, Canis lupus familiaris. Details: dose 0.2 mg/kg, route intravenous. As to conditions: in vivo, read-out: Vdss.

The record followed here is ChEMBL document CHEMBL3112528 (ACS Med Chem Lett, 2014).

Usually bioavailability stands for the share of a dose that reaches the circulation, judged against a reference dose that is usually intravenous. A higher bioavailability goes with much systemic uptake. Turning to `CCOc1cc([C@@H](Nc2ccc3c(N)nccc3c2)C(=O)NS(=O)(=O)c2ccccc2)ccc1OC(C)C`, the results for the bioavailability in [1] and in data set [2] were 3.5% and less than 1%, respectively.
By half-life is commonly meant the time in which the quantity being followed falls by half. A high value points to slow loss. Take `CCOc1ccc(F)c([C@@H](Nc2ccc3c(N)nccc3c2)C(=O)N2CCC[C@@H]2c2cc(NC(=O)OC)ccc2S(=O)(=O)C(C)C)c1`: the clearance in data set [3] came out at 26 mL/min/kg; in [5], 41 mL/min/kg. In addition, the Vd in data set [4] came out at 5.6 L/kg; in [7], 4.2 L/kg. Moreover, the values for the bioavailability in data set [1] and in [2] were 45% and 7.9%, respectively. The half-life was 4.9 h in data set [6] and 2.2 h in [8].
For `CCS(=O)(=O)c1ccccc1[C@H]1[C@@H](C(=O)O)CCN1C(=O)[C@H](Nc1ccc2c(N)nccc2c1)c1ccc(F)c(OC)c1`, the half-life in data set [9] is 1.1 h. For the same molecule, the clearance in data set [10] is 14 mL/min/kg. Further, the Vd in [11] was determined as 0.65 L/kg.
With `CCOc1cc([C@@H](Nc2ccc3c(N)nccc3c2)C(=O)NCc2ccccc2)ccc1OC(C)C`, the bioavailability in [1] was determined as 45%; in [2], 31%.
